25 sequences from the EternaBench riboswitch data can be followed below.

A word on the apparent Kd: it is a dissociation constant that holds for the conditions of the assay.

This series deals with MS2 coat protein. Kind of series: apparent Kd, MS2 coat protein; higher = weaker binding; RNA-MaP array; FMN 200 µM where present. The essentials:
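Green signal from SNAP-549-labelled MS2 coat protein was normalised to red-channel RNA signal and to the median Fmax of control clusters. The protein was titrated from 0.7 or 1.5 nM, doubling to 3 µM, without and then with constant ligand, over designs transcribed by stalled E. coli RNA polymerase on Illumina sequencing-chip clusters, in 100 mM Tris-HCl pH 7.5, 80 mM KCl, 4 mM MgCl2, BSA, DTT, yeast tRNA and Tween-20. The apparent Kd is the median of filtered per-cluster binding-curve fits.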

The mark [1] stands for this setting: designed as: OFF switch for flavin mononucleotide, no ligand.
Setting [2] is: ligand present: flavin mononucleotide, designed as: OFF switch for flavin mononucleotide.
Where [3] appears, read: designed as: ON switch for flavin mononucleotide, no ligand.
[4] abbreviates: ligand present: flavin mononucleotide, designed as: ON switch for flavin mononucleotide.

For “GGCGGUCGGGAGGAUAUUCGGGCUGUUUGGCUUGGAGAAGGCUCGACAUGAGGAUCACCCAUGUAAGUGUUCUU”, the “apparent Kd” value reads like this: under setting [1], 0.376 µM; under setting [2], 0.406 µM.

With “AAGUCAGCAGGAUAUGCGAUGGUGGGCUAGGUAGCUUGCCCACAUGAGGAUCACCCAUGUAGAAGGGCUGGCUA”, the “apparent Kd” value runs as follows: under setting [1], 0.072 µM; under setting [2], 0.0487 µM.

“UCAUGUUAGCAGGAUAUGCUAUUUAUUUUUUAUGCAGAAGGGCUUACAUGAGGAUCACCCAUGUAUUAAGUUUU”: the “apparent Kd” value turned out to be 0.154 µM under setting [1] and 0.0191 µM under setting [2].

For “GCGUGACAUGAGGAUCACCCAUGUGAGGAUAUCUGGAUACUCUUUAUUUUAGAUAUCCAGAGAAGGCACAUGCU”, the “apparent Kd” value under setting [1] was determined as 0.217 µM and the “apparent Kd” value under setting [2] came out at 0.151 µM.

On to “AAGUUUGUACGAGGAUAUCAAUUGUUUCUAAAUUCAACAUGAGGAUCACCCAUGUAACAAUGGAGUGAGAAGGCGUGUGGGCAA”, for which the “apparent Kd” value by setting is: under setting [3], 0.214 µM; under setting [4], 0.203 µM.

In the case of “UUUUGAAAGUGAGGAUAUGACAUGAGGAUCACCCAUGUAAAGGGAGUUGAAUAUAUAGAAAGAUAUCAGAAGGCACAAAUGUUU”, the “apparent Kd” value runs as follows: under setting [1], 0.178 µM; under setting [2], 0.497 µM.

For “AAUGCCAAUGAAGGAUAUACAAACAUGAGGAUCACCCAUGUGUCUUUCGUGUAAGUGGAAUUCGCGUAGAAGGUCAUUGACAUA”, the “apparent Kd” value was determined as 0.0383 µM under setting [1] and 0.0223 µM under setting [2].

Consider “UCUGCCGCCGUGAGGAUAUGCCCGCGCGCCCGCGGGCAGAAGGCACAUGAGGAUCACCCAUGUCCCGCGGCUUU”, for which the “apparent Kd” value by setting is: under setting [1], 0.0151 µM; under setting [2], 0.0395 µM.

Turning to “CGAUAACAUAGUUAUCCGUAGCGAACAUGAGGAUCACCCAUGUAGGAUAUGUUACUAAACUAGUAACAGAAGGACAUGAGUCUU”, the “apparent Kd” value is, setting by setting: under setting [1], 0.0349 µM; under setting [2], 0.263 µM.

On to “CGGAUGUGAGGAUAUACAUGAGGAUCACCCAUGUGUGCCAGCUAGAUGACUGGCACUUGUAGAAGGCACGUCUG”, for which the “apparent Kd” value under setting [1] is 0.0113 µM and the “apparent Kd” value under setting [2] amounted to 0.0217 µM.

As for “CGGUGCUGAGGAUAUACAUGAGGAUCACCCAUGUGUGCCAGCUAGCUGACUGGCGCUUGUAGAAGGCAGUACUG”, the “apparent Kd” value reads like this: under setting [1], 0.0121 µM; under setting [2], 0.0244 µM.

As to “GGAUAGGACAGAGGAUAUACGUGCCAGAGAUACUAGCAAAAUUUCCUCACAUGAGGAUCACCCAUGUAGAAGGCUGUCCUAUCG”, the “apparent Kd” value is, setting by setting: under setting [1], 0.0336 µM; under setting [2], 0.293 µM.

With “GCAAGGCAUGUAGGAUAUCGAGCUCAAAGAGCUCGAGAAGGACAUGAGGAUCACCCAUGUGCUCACAGACAGUGAGCGCCUUGC”, the “apparent Kd” value was determined as 0.0184 µM under setting [1] and 0.0444 µM under setting [2].

For the sequence “CAAAGGUGAGGAUAUGCAUAACUAUGACGAAAGUCAUAAACACAUGAGGAUCACCCAUGUAGAAGGCACCACAA”, the “apparent Kd” value is, setting by setting: under setting [1], 0.0239 µM; under setting [2], 0.0183 µM.

With “CCGAAUAUGCAGGAUAUCGUAUCGGAAACGAUACGAGAAGGGUAAACAUGAGGAUCACCCAUGUUCCUUAACGG”, the “apparent Kd” value worked out at 0.0206 µM under setting [1] and 0.0222 µM under setting [2].

For the sequence “UGUGCUGAAGGAUAUGCGUAAUCUCGGUGACGAGUAGAUCUACAUGAGGAUCACCCAUGUAGAAGGUCAGUACU”, the “apparent Kd” value under setting [1] turned out to be 0.0178 µM and the “apparent Kd” value under setting [2] was determined as 0.0189 µM.

Regarding “CGACAGUCAGGAUAUGCAAAAAAAAAAAAAAAAAAAAAAAAGCAGAAGGGACAUGAGGAUCACCCAUGUCGUCG”, the “apparent Kd” value runs as follows: under setting [1], 0.0595 µM; under setting [2], 0.0452 µM.

Turning to “CCCUAGGGAGGAUAUCCAAUAUAUGACAUGAGGAUCACCCAUGUUUCCACUCGUACCUCCGGAGAAGGCCCAUCCC”, the “apparent Kd” value turned out to be 0.0263 µM under setting [1] and 0.0245 µM under setting [2].

Regarding “GAUGGACAUGAGGAUCACCCAUGUCAGGAUAUUGUUUGUGGCUAGUUUUGGUUACGGGCGAGAAGGGACUCGUC”, the “apparent Kd” value reads like this: under setting [1], 0.0226 µM; under setting [2], 0.0207 µM.

Consider “GGUGCCAUGUAGAAGGCAGAUCUGAUUCAGAUCUGAGGAUAUACAUGAGGAUCACCCAUGUAAAUGCACCGCACGAGAGUGCAA”, for which the “apparent Kd” value was 0.0331 µM under setting [1] and 0.149 µM under setting [2].

On to “GGAUAGGACAGAGGAUAUACGUGCUAGAGAUACGAGCAAAAUUUCCUCACAUGAGGAUCACCCAUGUAGAAGGCUGUCCUAUCG”, for which the “apparent Kd” value by setting is: under setting [1], 0.0325 µM; under setting [2], 0.578 µM.

In the case of “UUCAUGUGAGGAUAUGCGGCAUCAGGUGGGCCUGUCGCUGAGCAGAAGGCACAUGAGGAUCACCCAUGUGCUCC”, the “apparent Kd” value under setting [1] came to 0.0164 µM and the “apparent Kd” value under setting [2] stood at 0.0416 µM.

On to “AUAUGGGCCCAGAAGGUGCCAGCGAGAGCUGCACAUGAGGAUCACCCAUGUUGUCGGUGACGACGCAAGGAUAUGGGCCCAUAU”, for which the “apparent Kd” value under setting [3] was 0.0221 µM and the “apparent Kd” value under setting [4] turned out to be 0.00626 µM.

As to “UCUGAUUGGUGAGGAUAUACAUAAUUUAUAACUGUAGAAGGCACAAACCUCAAGACAUGAGGAUCACCCAUGUGGUAUUUAGAU”, the “apparent Kd” value under setting [1] stood at 0.285 µM and the “apparent Kd” value under setting [2] was 0.475 µM.

Consider “AGAUUGCAUGAGGAUAUCGUAUUAGAUAUAAUGCGAGAAGGCAUGACAUGAGGAUCACCCAUGUAGUGUGGGUU”, for which the “apparent Kd” value is, setting by setting: under setting [1], 0.0559 µM; under setting [2], 0.0402 µM.
